Assay outcomes deposited in PubChem BioAssay by Johns Hopkins Ion Channel Center.
RGS4 inh: RGS4 inhibitors, primary screen, cell-based, HEK293 M3R inducible RGS4, calcium flux; B-score at 10 µM; hit rate 0.45% among 310,000; AID 463165, 2010; Fluo-4 calcium flux; stronger effect = higher value; triggered by carbachol at its EC20;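 active = B-score, a plate-corrected calcium signal, over three deviations above library mean, with baseline fluorescence within five deviations of library mean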;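 note: RGS4 expression induced by doxycycline in cells with stable M3 receptor; B-score is computed from the integrated fluorescence ratio over baseline after carbachol; higher B-score means a larger calcium signal and so more RGS4 inhibition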
Target sequence (P49798 whole entry, looked up): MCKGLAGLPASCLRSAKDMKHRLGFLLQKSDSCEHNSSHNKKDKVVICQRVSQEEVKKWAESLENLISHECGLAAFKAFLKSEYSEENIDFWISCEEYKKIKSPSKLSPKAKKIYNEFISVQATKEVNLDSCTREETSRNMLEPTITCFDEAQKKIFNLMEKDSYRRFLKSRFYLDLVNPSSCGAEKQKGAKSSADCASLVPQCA
Kir21 block: inhibitors of mouse Kir2.1 inward-rectifier potassium channel; Inward rectifier potassium channel 2 (Mus musculus), P35561; HEK293-Kir2.1, FluxOR thallium flux fluorescence; stronger effect = lower value; B-score at 10 µM; hit rate 0.85% among 310,000; AID 1672, 2009;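 active = fluorescence ratio B-score at or below minus 3 SD of library scores, with starting-brightness B-score within 2 SD, cut at about -4.2 in these data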;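 note: channel flux triggered by added potassium and thallium sulfate stimulus; B-score of peak minus minimum fluorescence over baseline after thallium stimulus; more negative B-score means stronger Kir2.1 block with less thallium influx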
Target sequence (P35561 whole entry, looked up): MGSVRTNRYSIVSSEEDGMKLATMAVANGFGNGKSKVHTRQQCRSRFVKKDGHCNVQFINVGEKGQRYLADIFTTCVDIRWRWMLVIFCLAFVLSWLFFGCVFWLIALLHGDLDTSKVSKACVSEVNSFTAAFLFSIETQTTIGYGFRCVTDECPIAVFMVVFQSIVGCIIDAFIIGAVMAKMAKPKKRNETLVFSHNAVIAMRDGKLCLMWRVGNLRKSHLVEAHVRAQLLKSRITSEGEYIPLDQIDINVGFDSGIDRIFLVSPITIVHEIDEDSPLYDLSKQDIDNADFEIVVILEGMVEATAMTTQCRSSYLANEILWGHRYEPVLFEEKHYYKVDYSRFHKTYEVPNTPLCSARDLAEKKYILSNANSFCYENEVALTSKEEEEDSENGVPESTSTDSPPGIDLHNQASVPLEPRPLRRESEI
MrgX1 antagonist: antagonists of human MrgX1 receptor, primary screen, HEK293 cells, Fluo-4 calcium flux | hit rate 1.3% among 310,000 | Mas-related G-protein coupled receptor member X1 (Homo sapiens), Q96LB2 | B-score at 10 µM | BAM8-22 antagonism; stronger effect = lower value;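 active = calcium-response B-score plate-corrected more than 3 library SD below zero, starting fluorescence within 5 deviations, no agonist response on first addition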;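 note: peak minus trough fluorescence over baseline after final BAM8-22 challenge near maximal dose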
MrgX1 ag: agonists of human MrgX1 receptor, primary screen, HEK293 cells, Fluo-4 calcium flux | hit rate 0.44% among 310,000 | Mas-related G-protein coupled receptor member X1 (Homo sapiens), Q96LB2 | B-score at 10 µM | Fluo-4 calcium fluorescence, agonist mode; stronger effect = higher value;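 active = calcium response B-score plate-corrected fluorescence ratio at least 3 library SD, with starting fluorescence B-score inside 5 SD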
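Assay system: MrgX1-expressing HEK293 cells / Amount: fifteen thousand cells per well / Doses: test compound in the initial addition of three / Timing: cells plated overnight, dye loaded 0.5 h 37 °C, 0.5 h room temperature / Technique: kinetic calcium dye fluorescence, Fluo-4 NW / Control set: positive and negative controls per plate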
MrgX1 PAM: positive allosteric modulators of MrgX1, primary screen, HEK293 cells, Fluo-4 calcium flux. hit rate 0.63% among 310,000. B-score at 10 µM. FDSS; stronger effect = higher value;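 active = plate-corrected calcium response at least 3 library SD above typical, normal starting fluorescence, not activating the receptor alone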;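 note: compound read alongside a low EC10 to EC30 dose of BAM8-22 agonist; peak minus trough fluorescence over baseline measured at the second addition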
RGS4 act: RGS4 potentiators or activators, primary screen, cell-based, HEK293 M3R inducible RGS4, calcium flux | carbachol calcium flux Fluo4; stronger effect = lower value | B-score at 10 µM | hit rate 0.92% among 310,000;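 active = B-score of the integrated calcium signal more than 4 SD below the library mean, with starting fluorescence not abnormally high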;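 note: negative B-score means reduced calcium response which marks RGS4 activation or potentiation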
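test system = HEK293 cells with stable M3R and inducible RGS4 | schedule = recording 10 s baseline at 1 Hz, 100 s post-agonist | technique = Fluo4-AM (2 µM) calcium-flux fluorescence, kinetic read | measure = Agonist-evoked peak-minus-minimum fluorescence over baseline, integrated ratio, B score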
hERG ctr: hERG channel inhibition, counter-screen for Kir2.1 inhibitor project, cell-based, thallium flux; shares compounds with Kir21 block; hERG-expressing cells; inhibition, % at 10 µM; hit rate 20% among 320; AID 2236, 2010;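 note: host cells are CHO cells stably expressing hERG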
KCNK9 spec: KCNK9 channel inhibition, selectivity assay for Kir2.1 inhibitor project, cell-based; shares compounds with Kir21 block; KCNK9-expressing cells, ion flux inhibition; inhibition, % at 10 µM; hit rate 5% among 320
Kir21 ephys inh: mouse Kir2.1 channel blockers, Kir2.1 inhibitor project, cell-based, secondary, automated electrophysiology | shares compounds with Kir21 block | Kir2.1 cells, automated patch-clamp current inhibition | inhibition, % at 25 µM | hit rate 71% among 320
An asterisk follows results filed as active; i = inactive; . = no result given. An excerpt weighted towards active compounds, which were near 4.1% of everything screened. Unless noted, the rule behind the calls is not given here.

SMILES	RGS4 inh	Kir21 block	MrgX1 antagonist	MrgX1 ag	MrgX1 PAM	RGS4 act	hERG ctr	KCNK9 spec	Kir21 ephys inh
N/C(=N\N=C\c1cccs1)SC1CC(=O)N(c2ccc(Br)cc2)C1=O (stereo unspecified)	i	0.83	i	i	i	i	.	.	.
Cc1cc(NS(=O)(=O)c2ccc(Nc3nc(-c4sc(NC(=O)c5ccccc5)nc4C)cs3)cc2)no1	i	-4.3*	i	i	i	-11*	.	.	.
CCOC(=O)C1=C(O)c2ccccc2C(=O)/C1=C\c1ccc(C)cc1	.	.	i	28*	i	.	.	.	.
Cc1ccc(C)c(NC(=O)C2CC=CCC2C(=O)O)c1 (stereo unspecified)	i	0.21	i	i	i	i	.	.	.
CCCCn1c(=N)n(CC(O)COc2cccc(C)c2)c2ccccc21 (stereo unspecified)	i	-5.2*	i	i	i	i	.	.	.
CCCNC(=O)COC(=O)c1cccnc1Nc1ccccc1F	i	-0.07	i	i	i	i	.	.	.
O=S(=O)(c1ccc(F)cc1)N1CCCc2ccccc21	i	-6*	i	i	i	i	i	i	19%*
COc1ccccc1P(=O)(c1ccccc1)c1ccccc1	i	-0.88	i	i	i	i	.	.	.
CC(O)CNCCCOc1cccc(Oc2ccccc2)c1 (stereo unspecified)	i	-7.6*	i	i	i	i	i	i	77%*
CCn1cc(C2=NC(c3ccccc3)CO2)c2ccccc21 (stereo unspecified)	i	3.4	i	i	i	i	.	.	.
CCOc1ccc(C(C)=O)cc1CSc1nnnn1-c1ccc(O)cc1	i	-8.4*	i	i	i	i	i	i	24%*
CN(C)CCN(Cc1ccccc1)C(=O)[C@H](Cc1ccccc1)N1C(=O)c2ccccc2C1=O	i	-6*	i	i	i	i	i	i	i
CCOc1ccc(-n2cnnn2)cc1S(=O)(=O)NCCc1ccc(OC)c(OC)c1	i	-0.03	i	i	i	i	.	.	.
CCOc1ccc(CCNC(=O)CS(=O)Cc2nc(-c3ccc(OC)cc3)oc2C)cc1OCC (stereo unspecified)	i	1.1	i	i	i	i	.	.	.
COc1ccc2[nH]c(=O)c(CN(CC3CCCO3)C(=S)Nc3ccc(C)cc3)cc2c1 (stereo unspecified)	i	-0.17	i	i	i	i	.	.	.
CCC1CCCCN1C(=S)NC(=O)c1cccc([N+](=O)[O-])c1 (stereo unspecified)	i	2.7	i	i	i	i	i	i	i
O=C(COc1ccccc1[N+](=O)[O-])OC1CCS(=O)(=O)C1 (stereo unspecified)	i	0.2	i	i	i	i	.	.	.
COc1ccc(Nc2cc(C)nc3ccc(OC)cc23)cc1	i	-2.4	i	i	i	i	.	.	.
NC(=O)c1ccc(N2CCN(c3ccc(O)cc3)CC2)c([N+](=O)[O-])c1	i	0	i	i	i	i	.	.	.
O=C(CSCc1ccc(F)cc1)NCc1cccs1	i	0.35	i	i	i	i	.	.	.
CC(C)CCn1c2ccccc2c2cc(CC(N)=O)ccc21	i	4	i	i	i	i	i	i	i
CN(C)/C=C1\Cc2ccccc2C1=O	i	-2	i	i	i	i	.	.	.
CCCSc1nnc(NC(=O)c2sc3nc(-c4cccs4)ccc3c2N)s1	i	-2.4	i	38*	i	i	.	.	.
COc1ccc(N2CCN(C(=O)CNC(=O)Cc3ccccc3)CC2)cc1	i	-1.2	i	i	i	i	.	.	.
Nc1cccn2c(-c3ccc(Cl)cc3)cnc12	i	0.11	i	i	i	i	.	.	.
SMILES	RGS4 inh	Kir21 block	MrgX1 antagonist	MrgX1 ag	MrgX1 PAM	RGS4 act	hERG ctr	KCNK9 spec	Kir21 ephys inh
CCOc1ccc(CCNC(=O)c2ccc(CNS(=O)(=O)c3ccccc3)cc2)cc1OCC	i	0.45	i	i	i	i	.	.	.
Cc1ccc(NC(=S)Nc2ccc(F)cc2)cc1C	i	-0.13	i	i	i	i	.	.	.
CC(C)(C)c1ccc(OCCCNC2CCCC2)cc1	i	-4.3*	i	i	i	-7.4*	.	.	.
CCOC(=O)N1CCN(S(=O)(=O)c2ccc(C(=O)NNc3nc4c(C)cccc4s3)cc2)CC1	i	-0.5	i	i	i	i	.	.	.
N#C/C(=C\c1ccc(O)c(O)c1)S(=O)(=O)c1ccccc1	i	-0.73	i	i	14*	i	.	.	.
O=C(CONS(=O)(=O)c1ccc(Cl)cc1)NCCNc1ncc(C(F)(F)F)cc1Cl	i	-1.2	i	i	i	i	.	.	.
OC1(CC#CCN2CCCCC2)c2ccccc2-c2ccccc21	i	-0.53	i	i	i	i	.	.	.
Cc1ccc(NC(=O)COC(=O)C2CCN(c3ccc(C(F)(F)F)cn3)CC2)cc1C	i	0.6	i	i	i	i	.	.	.
OCCN1CCN(CC(O)COc2ccc(C34CC5CC(CC(C5)C3)C4)cc2)CC1 (stereo unspecified)	i	-4.4*	i	i	i	i	.	.	.
CCOc1ccc(-c2nn(-c3ccccc3)cc2/C=C2\SC(=S)N(C3CCS(=O)(=O)C3)C2=O)cc1 (stereo unspecified)	i	0.39	i	i	i	-8.3*	.	.	.
O=C(NCCC(c1ccccc1)c1ccco1)c1cccs1 (stereo unspecified)	i	-0.32	i	i	i	i	.	.	.
NC(=O)[C@@H]1CCNc2c(I)cc([N+](=O)[O-])cc2C(=O)N[C@@H](CCC(=O)O)C(=O)N[C@@H](CO)C(=O)N1	.	.	-6.5*	i	i	.	.	.	.
